SIAE inh – blocks human sialic acid acetylesterase; Q9HAT2; SIAE FP-Rh probe binding, fluorescence polarization; inhibition, % at 9.66 µM; 0.69% of 370,000 active;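 active = inhibition above a cutoff: mean of compounds within the control limits plus 3 SD of those, cut at about 17% in these data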;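 note: 0% = plate median of compound wells and 100% = probe without SIAE protein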
mABHD4 FP – inhibits mouse alpha/beta hydrolase domain 4; AID 720543; purified mABHD4, FP-Rh probe fluorescence polarization; 0.54% of 370,000 active; inhibition, % at 8.92 µM; Q8VD66;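 active = inhibition exceeding the mean over every tested compound plus 3 SD, cut at about 30% in these data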;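 note: 0% = plate median of compound wells and 100% = S159A mutant with DMSO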
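System: mouse ABHD4 enzyme, wild type / Medium: HEPES pH 7.0, NaCl, Pluronic buffer / Reagent: FP-Rh activity-based fluorescent probe / Control set: S159A mutant high control, sample median low control / Detection: fluorescence polarization with parallel and perpendicular emission, 525/598 nm / Schedule: 45 min + 60 min at 25 °C / Compound dosing: 8.92 µM, single dose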
HTRA1 inhibitor – blocks human HTRA1 serine peptidase; Q92743; recombinant HTRA1, FP-rhodamine activity-based probe, fluorescence polarization; inhibition, % at 5.96 µM; 0.5% of 340,000 active; in the data active = inhibition above about 36%;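 note: 0% = enzyme with DMSO and 100% = wells lacking enzyme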
Target sequence (Q92743 whole entry, looked up): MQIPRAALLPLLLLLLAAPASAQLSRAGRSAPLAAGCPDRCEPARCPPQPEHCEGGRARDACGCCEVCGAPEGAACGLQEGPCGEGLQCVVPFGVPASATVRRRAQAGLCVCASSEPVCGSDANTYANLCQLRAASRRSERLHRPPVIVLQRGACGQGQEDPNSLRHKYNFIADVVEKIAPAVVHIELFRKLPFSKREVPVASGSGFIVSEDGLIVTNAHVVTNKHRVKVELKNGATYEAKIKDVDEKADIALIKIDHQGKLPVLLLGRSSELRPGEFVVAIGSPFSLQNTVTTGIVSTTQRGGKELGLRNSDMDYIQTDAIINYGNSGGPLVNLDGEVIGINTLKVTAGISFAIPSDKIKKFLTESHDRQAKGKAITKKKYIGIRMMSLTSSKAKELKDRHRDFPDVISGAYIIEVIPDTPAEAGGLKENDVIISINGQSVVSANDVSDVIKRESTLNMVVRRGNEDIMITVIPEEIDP
TCR CD3 inh – inhibitors of human TCR-CD3 interaction; 0.37% of 360,000 active; TAMRA-labeled TCR probe fluorescence, biochemical; inhibition, % at 9.4 µM;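 note: recombinant mutant TCR 2C K166C tagged with TAMRA read by polarization; 0% = receptor in buffer alone and 100% = receptor with positive control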
PRMT1 FP inh – inhibitors of human PRMT1. recombinant PRMT1, activity-based probe fluorescence polarization. 1.3% of 370,000 active. AID 652257. inhibition, % at 2.79 µM;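 active = inhibition above about 21% made by adding two undisclosed values, limit read from the data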
BSA probe FL – counter-screen for TCR-CD3 interaction inhibitors: BSA probe | shares compounds with TCR CD3 inh | TAMRA-labeled BSA probe fluorescence counterscreen | inhibition, % at 9.4 µM | 10% of 1,200 active | AID 652035; in the data active = inhibition above about 23%;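 note: 0% = buffer low control and 100% = reference high control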
TCR-CD3 inh conf – TCR-CD3 interaction inhibition, confirmation | shares compounds with TCR CD3 inh | TAMRA-labeled TCR probe fluorescence binding assay | inhibition, % at 9.4 µM | 48% of 1,200 active | AID 652036
An asterisk follows results filed as active; nt = not tested or not shown. The list is not random: actives were taken first. Their share in the collection is about 2.6%. Cut-off read from the data, not from the text of the source, unless noted: active = inhibition above about 19%; inactive = the rest.

SMILES	SIAE inh	mABHD4 FP	HTRA1 inhibitor	TCR CD3 inh	PRMT1 FP inh	BSA probe FL	TCR-CD3 inh conf
O=C(CSc1nc2ccccc2s1)N/N=C/c1cc([N+](=O)[O-])ccc1O	-0.2	19.3	0.1	33.8*	-0.8	-11.3	31.1*
CC(=O)NNC(=O)c1sc(=S)n2c1[nH]c(=O)c1sccc12	-9.2	19.5	11.9	29.0*	-0.1	-2.2	8.6
O=C(N/N=C/c1c(O)n(-c2ccc(Cl)cn2)c(=O)c2ccccc12)C1CC1	11.7	9.6	9.8	22.7*	1.8	-10.7	26.1*
CCN(CC)c1ccc(NC(=O)COc2ccccc2C#N)cc1S(=O)(=O)Nc1ccccc1OC	-26.1	-43.6	-41.7	21.5*	1.7	1.6	9.2
O=C(Nc1ccc2ccccc2c1)c1cn(-c2ccccc2)nc1-c1cccs1	-107.8	-87.3	-92.6	89.3*	-3.7	18.4	38.2*
Cc1cccc(NC(=O)c2cccc3c2-c2ccccc2C3=O)c1C	-4.7	4.2	nt	nt	3.3	nt	nt
O=C(CSc1ccccc1)NNC(=O)c1ccccc1O	9.3	9.2	35.5	19.2*	3.2	-10.2	25.9*
O=C(NNC(=O)c1ccccc1O)c1cc2ccccc2o1	0.0	15.7	6.1	33.1*	0.3	-8.9	21.8*
CC1=NN(C(=O)CSCc2ccccc2)C(O)(c2ccc(Cl)cc2)C1 (stereo not given)	-2.0	0.7	33.6	19.9*	-2.8	-5.7	7.5
O=C(Nc1nc2ncccn2c1-c1ccc(F)cc1)C1CC1	6.2	0.6	nt	nt	-0.9	nt	nt
COc1ccc(S(=O)(=O)N2CCN(CC(=O)c3ccc(O)c(O)c3)CC2)cc1	10.9	14.8	19.0	24.9*	13.8	-4.0	18.0
COC(=O)c1cc(-c2ccccc2OC)c(=O)n2c1CCC2	-2.8	1.9	nt	nt	1.6	nt	nt
CCOC(=O)C1=CCN(S(=O)(=O)c2cccc(Cl)c2)C1c1cccc(F)c1 (stereo not given)	-5.9	-7.8	nt	65.0*	-1.1	5.1	4.2
CCc1n[nH]c(=S)n1/N=C/c1cc(OC)cc([N+](=O)[O-])c1O	8.0	21.1	18.4	44.2*	3.5	-14.4	44.0*
COc1ccc(OCC(=O)N2CCC(n3nccc3NC(=O)C3CC3)CC2)cc1	-1.2	-2.5	3.1	20.5*	-1.1	10.3	9.0
COc1ccc(C2C(C#N)=C(N)OC3=C2C(=O)CCC3)cc1Cn1nc(C)c([N+](=O)[O-])c1C (stereo not given)	4.3	4.8	-3.3	41.6*	-1.3	-1.0	0.6
CSCCC(=O)N1C(C)CCCC1C(=O)O (stereo not given)	1.1	2.8	1.0	-4.0	0.2	nt	nt
Cc1ccc(NC(=O)C2CCCN2S(=O)(=O)c2cccnc2)c(C)c1 (stereo not given)	2.2	1.3	nt	nt	3.3	nt	nt
C#CCNC(=O)C[C@H]1C[C@@]2(C(=O)OC)C(=C[C@H](C3CCCC3)O[C@@H]2C)N(Cc2ccc(Cl)cc2Cl)C1=O	-0.3	-9.3	nt	nt	3.7	nt	nt
CCOC(=O)N1CCN(C(=O)C[C@H]2C[C@@]3(C(=O)OC)C(=C[C@H](C4CCCC4)O[C@@H]3C)N(Cc3ccc(Cl)cc3Cl)C2=O)CC1	-6.1	-12.4	nt	nt	-0.2	nt	nt
O=C(COC(=O)c1ccc(Br)o1)Nc1ncc([N+](=O)[O-])s1	-7.5	23.4	16.9	-5.4	12.0	nt	nt
COC(=O)c1c(C)[nH]c(O)c1C=Nc1ccc(C#N)cc1	8.5	9.4	0.9	40.8*	10.4	2.2	5.9
O=C(CSc1nnc(-c2ccccc2)n1Cc1ccco1)Nc1ccc(OCc2ccccc2)cc1	-16.8	-22.5	nt	nt	5.4	nt	nt
CCOC(=O)N1CCN(S(=O)(=O)c2ccc(C(=O)N(CCN(CC)CC)c3nc4c(C)cccc4s3)cc2)CC1	13.8	6.7	-31.1	-3.9	-2.3	nt	nt
O=C(Nc1ccc2c(c1)OCO2)C1COc2ccccc2O1 (stereo not given)	6.8	-0.6	3.9	48.2*	-0.7	-0.9	-1.6
SMILES	SIAE inh	mABHD4 FP	HTRA1 inhibitor	TCR CD3 inh	PRMT1 FP inh	BSA probe FL	TCR-CD3 inh conf
CCOC(=O)C(CC)/C(C)=N\NC(=O)c1ccccc1O (stereo not given)	5.7	8.7	31.1	34.8*	0.1	22.0	38.1*
NC(=S)N/N=C/c1cccc(O)c1O	9.3	15.4	8.2	-7.5	10.2	nt	nt
COc1ccc2[nH]c(C)c(CCN(Cc3cccs3)C(=S)Nc3ccc(F)cc3)c2c1	nt	nt	17.7	nt	nt	nt	nt
CN(N=Cc1ccccc1O)c1ccc2ccccc2n1	6.0	6.8	5.5	20.1*	4.6	4.1	-0.5
COc1cc(OC)c2c(O)c3c(=O)cc(C)oc3c(-c3c(OC)cc4cc5c(c(O)c4c3O)C(=O)CC(C)(O)O5)c2c1 (stereo not given)	-6.8	-12.4	nt	nt	-3.8	nt	nt
O=C(NNC(=O)c1ccc2ccccc2c1O)c1ccccc1Cl	14.7	21.6	29.7	28.9*	5.9	-5.0	35.2*
O=C(OCC(=O)N1CCOCC1)c1cccc(S(=O)(=O)Nc2ccc(F)cc2)c1	1.9	-9.4	0.0	39.1*	-0.2	-0.2	-3.7
O=C(NNC(=O)c1cccc2ccccc12)c1ccc(Cl)cc1Cl	0.6	-7.4	-10.6	7.4	-4.7	nt	nt
Cc1cc(C(=O)N/N=C/c2cc(Cl)cc([N+](=O)[O-])c2O)n[nH]1	-3.6	19.3	13.2	28.2*	-2.1	-6.3	33.8*
COC(=O)C1CN(Cc2ccccc2)CCS(=O)(=O)N1Cc1ccc(C(F)(F)F)cc1 (stereo not given)	-0.8	-6.9	nt	nt	-1.0	nt	nt
Cc1cc(Br)cc(/C=N/NC(=O)c2ccc3c(c2)OCO3)c1O	5.1	4.4	26.2	29.2*	1.4	-12.2	33.9*
Nc1ccn([C@@H]2O[C@H](C(=O)N[C@H](Cc3ccccc3)C(=O)N3CCN(CCO)CC3)[C@@H](O)[C@H]2O)c(=O)n1	4.6	4.1	nt	-0.2	2.6	nt	nt
O=C(NNS(=O)(=O)c1ccccc1[N+](=O)[O-])c1cc2ccccc2cc1O	5.3	24.6	19.4	19.6*	5.2	-7.7	10.2
OC1(Cc2ccccc2)CCN(c2ncnc3sccc23)CC1	-3.2	2.2	nt	nt	-1.0	nt	nt
O=C(Nc1nc2ccccc2s1)c1cnccn1	-6.7	-1.8	-1.0	-5.6	0.8	nt	nt
COc1cc([N+](=O)[O-])cc(/C=N/NC(=O)c2cc(-c3ccccc3)nc3ccccc23)c1O	-4.0	8.7	10.2	24.3*	-5.1	9.8	8.1
COc1ccc(/C=C\c2nc(=O)c3ccccc3o2)cc1	2.2	0.6	2.5	4.0	2.9	nt	nt
COc1cccc(OC)c1C(=O)NC(=S)Nc1cc(-c2nc3ccccc3[nH]2)ccc1Cl	-154.6	-106.8	-97.9	60.0*	2.2	19.1	17.5

Bioassay records as filed in PubChem.
